Measurements reported in the RNAGym collection of RNA variant scans (doi:10.1126/science.aae0568).
This sample holds only a part of the variants without activity.

B1: tRNA (parent)
chain: GUUCCGUUGGCGUAAUGGUAACGCGUCUCCCUCCUAAGGAGAAGACUGCGGGUUCGAGUCCCGUACGGAACG

Variants of: B1
Assay: yeast fitness relative to wild type (ratio to wild type); higher = fitter; tRNA-Arg(CCU), competitive growth, 37 C, YPD
Procedure, shortened: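 Variants of the tRNA-Arg(CCU) gene, chemically synthesised with a 3% per-site mutation rate at 69 sites, were placed at the native genomic locus in Saccharomyces cerevisiae. The pooled strains were competed in YPD at 37°C for 24 hours in six parallel replicates. Gene amplicons from the start population and from each end population were read by 100-nucleotide paired-end sequencing. Darwinian fitness relative to wild type came from changes in genotype frequencies; genotypes needed ≥ 100 starting reads, and estimates < 0.5 were set to 0.5.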

Yeast fitness, 0.529:
C11G A14G

Yeast fitness, ≤ 0.5:
C11G G18C C49A A70C
C11G A20U C30G C66U
C11G C27A C31A
C11G C27U A43C A65U
C11G C34A A45G U54A
C11G A20G U32A
C11G A15G C33G A37G U54A
C11G A14G A15U G23C G68C
C11A G23C G39C C61A C62G A65U
C11G C27U C34U
C11G A15C A70C
C11G C29U C34U C62A U64C C66U
C11G C30U A37U
C11G C27U C33G G52A
C11A U16C C33U A37C
C11G C49G C60A A70U
C11A G23C U32G C34A
C11G C49U C62U A70U
C11A G17C A43G
C11A U59C C61A C62U
C11G A57U
C11G A40U A45U A69U
C11G A21U G39C G44A U47A
C11G A21G A40G A69U
C11G C62U G63A
C11G A20U C24A G25C A70G
C11G C24U U28C G51A
C11G A36G G52A
C11G A42U C49U C62U
C11G G12C C60G
C11A G23A C30U C31G
C11G A40U C62A
C11G A36C
C11A U16C A21G G68A
C11G C27U C46G
C11G A36C C49A
C11G A21U U47A G63C
C11G C49U G68U
C11G A15U A36U C66U
C11G C29U G52A
C11G C27A A57C C62U
C11A U16C C31U A69U
C11A U16C G18C C61A G67A
C11G A15G U26G G44A
C11A U13A A20U C29G A36G C46U G58A
C11G A14C A15C A40C A70C
C11G C29G U35C A45U
C11A U13G C24G C34G G52A
C11G A15U C24G A40G G51A C60U G67A
C11G C30G A65C
C11G C33U G68C
C11G C33G
C11G C29A U54A A57U
C11G A15U C24G A40G
C11G C29A U35C A43C
C11G C29U C61A
C11G A14G G41A
C11G A15U A36U
C11G C30A C31G G50A
C11A G50C
C11G C27G A70G
C11G A15G C22A U26A C55G
C11G C29U C46G
C11G C29U C66A
C11A G25C C29U A65U
C11G A15C G17A G18C
C11G C30A G52A A65U
C11A U19C C24G C30U C31U C61U G67C
C11A U19G A36G C49U U54C A69C
C11A U16C A21G C55A
C11G A42U A43C C55A C66A
C11G C31A G39A G48A A57G A65G
C11A U16C G18C A45C A57C
C11G A36C G56A A70U
C11G A20C C24G G58A G67C
C11A U32A
C11G C27A C34G
C11A G23A U32C U47C
C11G A14G U26A U35A
C11G A14G G39C C55U
C11G A40C C46U C60A
C11G C30G C31G U32A G56A
C11G C30A U35A
C11G C29G C55A U64C
C11A U19A C29A U32A G48C C55G
C11G C31G C34U A40C
C11A U47C G51C
C11G A37G G50A
C11G G18A C24U G58A A70G
C11G A14G A21U A36G
C11G A36C G68C
C11G C24U U28C
C11A U13C C27A
C11G A21G A40G G58A C62G
C11G A14U G17A A36G G41A C55G C61A
C11A G48A C55U
C11G C29A C60U U64A
C11G A45C A65C
C11G C29G C49U G63A
C11G A14G A37G G44A
C11G A45U U64C
C11A U16C G18C A36G G56C
C11G C30U A37C C46U A57C
C11A G25C C29U A57G
C11G C24U A42C A65C
C11A U16C C27G G48C

Yeast fitness, 0.681:
C11A G63A

Yeast fitness, 0.642:
C11A G48A
C11G C62G

Yeast fitness, 0.646:
C11G C34A A36U G48A G52C C60A

Yeast fitness, 0.61:
C11G A20C C24U A36C U47A

Yeast fitness, 0.508:
C11G C31A

Yeast fitness, 0.661:
C11G

Yeast fitness, 0.611:
C11G C24G G51C
C11G A20U U28C A37C C49G

Yeast fitness, 0.718:
C11G C29U A36C A42G

Yeast fitness, 0.531:
C11G A14C C30G A45G U53C
C11G A14C G23C G41C

Yeast fitness, 0.644:
C11A U16C

Yeast fitness, 0.629:
C11A U59A

Yeast fitness, 0.525:
C11G C62U A65U

Yeast fitness, 0.584:
C11A G67U
C11G A14C C24G A36C G68A

Yeast fitness, 0.543:
C11G C29U A69U

Yeast fitness, 0.594:
C11G A15U

Yeast fitness, 0.535:
C11G C49U C62U
C11G C27U C60A

Yeast fitness, 0.614:
C11G C29A C31G C46A C60G

Yeast fitness, 0.521:
C11A U19G A36G

Yeast fitness, 0.565:
C11A U32C A65U

Yeast fitness, 0.578:
C11G C22G C27G C62U

Yeast fitness, 0.567:
C11A G41A G67U G68C

Yeast fitness, 0.542:
C11A U47G

Yeast fitness, 0.555:
C11G C31G

Yeast fitness, 0.566:
C11G C24G G67C

Yeast fitness, 0.63:
C11G A43C

Yeast fitness, 0.626:
C11G C27G U28G

Yeast fitness, 0.522:
C11G C49A

Yeast fitness, 0.599:
C11A U26G

Yeast fitness, 0.557:
C11G C55G G63C G67C

Yeast fitness, 0.527:
C11G A42G A45U U64C A70C

Yeast fitness, 0.732:
C11G C22U G68C

Yeast fitness, 0.6:
C11G G17A C24U C29G

Yeast fitness, 0.536:
C11A G41A C66G

Yeast fitness, 0.635:
C11A G38A U53A G63A G68A
C11A U64A

Yeast fitness, 0.561:
C11G A21G C31G A65U

Yeast fitness, 0.624:
C11G A57G
C11G C46G A57U

Yeast fitness, 0.631:
C11G C49U

Yeast fitness, 0.776:
C11G A70C

Yeast fitness, 0.504:
C11G C29A C61U

Yeast fitness, 0.505:
C11G A43U G67C

Yeast fitness, 0.638:
C11G A15G C22A U26A A40U C62A

Yeast fitness, 0.752:
C11G C46U

Yeast fitness, 0.528:
C11G A14U C34A
C11G C24G C62U

Yeast fitness, 0.59:
C11A G44C
C11G C34U U35A C55U
C11G C22G C33G

Yeast fitness, 0.87:
C11G A20G G44C U54C C62A

Yeast fitness, 0.546:
C11A U16C G18C A45C A57C G68C

Yeast fitness, 0.573:
C11A U59C A69U

Yeast fitness, 0.596:
C11A G52C

Yeast fitness, 0.563:
C11G C62A A70C

Yeast fitness, 0.556:
C11A U28A C61G C62G
